Test [1] addresses T1, Enoyl-acyl-carrier protein reductase (Plasmodium falciparum, UniProt Q965D5).
T1 sequence (Q965D5 whole entry): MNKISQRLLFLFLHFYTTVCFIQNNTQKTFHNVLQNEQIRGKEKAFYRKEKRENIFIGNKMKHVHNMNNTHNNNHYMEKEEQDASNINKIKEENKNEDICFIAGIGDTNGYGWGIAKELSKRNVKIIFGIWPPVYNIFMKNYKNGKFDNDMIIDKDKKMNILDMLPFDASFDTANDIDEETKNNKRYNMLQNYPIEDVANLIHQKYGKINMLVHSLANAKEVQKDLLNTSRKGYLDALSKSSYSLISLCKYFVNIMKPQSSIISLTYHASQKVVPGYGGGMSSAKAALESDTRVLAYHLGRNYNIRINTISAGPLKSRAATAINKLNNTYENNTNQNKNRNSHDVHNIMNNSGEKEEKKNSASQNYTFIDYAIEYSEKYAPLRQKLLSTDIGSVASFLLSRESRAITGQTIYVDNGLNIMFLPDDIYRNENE
In words: Inhibition of Plasmodium falciparum recombinant enoyl ACP reductase expressed in BL21 (DE3) cells with respect to NADH. The class given is cell-based. The procedure, abridged: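 Ki via Dixon plot (x-intercept). NADH fixed at 50 and 100 µM, crotonoyl-CoA 200 µM, 200 nM enzyme; inhibitor varied from 1 nM up to its IC50. A340 NADH-consumption assay at 25 °C, pH 7.5; mean of three sets.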

Test [2] deals with T1, Enoyl-acyl-carrier protein reductase. In words: (§1) Inhibition of Plasmodium falciparum recombinant enoyl ACP reductase expressed in BL21 (DE3) cells. The class given is biochemical. A digest of the protocol:
(§2)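 His-tagged enzyme from E. coli, Ni-NTA purified. Assay at 25 °C in 150 mM Tris-NaCl pH 7.5, 200 µM crotonoyl-CoA, 100 µM NADH, 200 nM enzyme, 1% DMSO; NADH oxidation followed as A340 decrease. Percent inhibition from residual activity across serial inhibitor dilutions; IC50 by nonlinear regression vs log concentration; mean of three sets.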

Test [3] has the same target. Put plainly: Inhibition of Plasmodium falciparum recombinant enoyl ACP reductase expressed in BL21 (DE3) cells with respect to crotonyl CoA. The class given is cell-based. A digest of the protocol:
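Ki via Dixon plot (x-intercept). Crotonoyl-CoA fixed at 100 and 200 µM, NADH 100 µM; inhibitor varied from 1 nM up to its IC50. Spectrophotometric NADH oxidation at 340 nm, 25 °C, Tris-NaCl pH 7.5; mean of three sets.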

The next test deals with Plasmodium falciparum. In words: Growth inhibition of chloroquine-sensitive Plasmodium falciparum FCK2 in human erythrocytes after 96 hrs. It counts as functional, organism-based. The following applies: FCK2, 96 h. The procedure, abridged: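 Synchronized early-trophozoite cultures (1-2% parasitemia, 2% hematocrit) in RPMI 1640 with 10% human serum, 0.225% bicarbonate, gentamycin; inhibitor in Me2SO (final ≤0.05%), added up to fourth day. Parasitemia scored by Giemsa-stained microscopy at 48 and 96 h against solvent control. IC50 by nonlinear regression of relative percent parasitemia vs log concentration; three independent experiments.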

Test [4] concerns the target T2, Enoyl-acyl-carrier protein reductase (Plasmodium falciparum) (UniProt Q965D5).
T2 sequence (whole entry): T1 sequence (Q965D5 whole entry)
The description is as §1. The class given is biochemical. A digest of the protocol:
as §2

pIC50, pKi: −log10 of the molar value. In brackets after ≈: the same amount, converted by molar mass. Activity calls are given as the source filed them. The rule behind the calls is not given here.

As a reminder, the pKi is the negative decadic logarithm of the Ki, by convention in mol/L. As a reminder, the pIC50 is the IC50 on a negative log10 scale, so that one unit is a factor of ten. As a reminder, the MIC is the lowest concentration found to suppress growth. Read a low MIC as a more susceptible organism.

As to `O=C1NC(=S)S/C1=C\c1ccc(-c2cc(Cl)ccc2Cl)o1`, the pKi in test [1] was 5.60; in test [3] it was 5.70. The pIC50 in test [2] was 5.22.
Take `O=C(O)c1cccc(-c2ccc(/C=C3\SC(=S)N(c4cccc(C(F)(F)F)c4)C3=O)o2)c1`: the negative-log IC50 (pIC50) in test [2] was 4.70.
Same read-out and setting: for `COc1ccc(/C=C2\SC(=S)N(c3ccc(OC)cc3)C2=O)cc1` the value was less than 4.00.
With `CCc1nnc(NS(=O)(=O)c2ccc(N3C(=O)c4c(Cl)c(Cl)c(Cl)c(Cl)c4C3=O)cc2)s1`, the pIC50 in test [2] was 4.05.
On the same count and under the same terms, next, `Cc1cc(/C=C2\SC(=S)N(CCCCCC(=O)O)C2=O)ccc1OCc1ccccc1`: less than 4.00; `COc1ccc(N2C(=O)/C(=C/c3ccc(N(C)C)cc3)SC2=S)cc1`: less than 4.00.
Regarding `O=C1/C(=C/c2ccc(O)c(O)c2)SC(=S)N1c1ccccc1`, the pKi in test [1] was 7.49; in test [3], 8.38. In addition, the pIC50 was 7.46 in test [2] and 6.12 in the test with Plasmodium falciparum. In addition, it took 2.5 µM (≈ 0.824 µg/mL) to inhibit growth against Plasmodium falciparum (MIC).
As to `CN1C(=O)/C(=C/c2ccc(-c3ccc(Cl)c(Cl)c3)o2)SC1=S`, in test [2], the pIC50 was less than 4.00.
Take `Oc1cc(Cl)ccc1Oc1ccc(Cl)cc1Cl` [TRICLOSAN]: the pIC50 in test [2] is 7.18. Moreover, the negative-log Ki (pKi) in test [3] was 6.18.
With `O=C1c2c(Cl)c(Cl)c(Cl)c(Cl)c2C(=O)N1c1ccc2[nH]c(/C=C/c3ccc(Cl)cc3)nc2c1`, the pIC50 in test [2] was 4.15.
Same read-out and setting: next, `CC(C)(C)c1ccc(CS[n+]2cc3ccccc3c(=O)n2Nc2ccc(Cl)nn2)cc1`: 4.30; `COc1cc(/C=C2\SC(=S)N(c3ccc(O)cc3)C2=O)ccc1O`: 6.06; `COc1ccc(-c2cc(C(=O)Nc3cc(Cl)ccc3O)no2)cc1`: 4.26.
Turning to `CN(C)CCOC(=O)CCCCCN1C(=O)/C(=C/c2ccccc2)SC1=S`, the pIC50 in test [2] is less than 4.00.
Take `CCN1C(=O)/C(=C/c2cc(Cl)c(O)c(Cl)c2)SC1=S`: in test [2], the pIC50 was less than 4.00.
As for `O=C1NC(=S)S/C1=C\c1ccc(-c2ccc(Cl)c(Cl)c2)o1`, the pKi in test [1] is 6.20; in test [3], 6.29. The pIC50 in test [2] was 6.01.
Regarding `O=C1NC(=S)S/C1=C\c1ccc(-c2ccccc2Cl)o1`, in test [2], the pIC50 is 4.46.
`COc1ccc(/C=C2\SC(=S)N(c3ccc(O)cc3)C2=O)cc1`: the pKi was 5.04 in test [1] and 5.06 in test [3]. The pIC50 in test [2] is 5.00.
`COC(=O)CCCCCN1C(=O)/C(=C/c2cc(OC)c(OC)c(OC)c2)SC1=S`: the result in test [4] was inactive.
As to `Cc1ccc(-c2ccc(/C=C3\SC(=S)NC3=O)o2)cc1Cl`, in test [2], the negative logarithm of the IC50 (pIC50) was 4.55.
As to `COc1ccc(Cl)cc1NC(=O)c1cc(-c2ccc(Cl)s2)nc2ccccc12`, the pIC50 in test [2] was 4.22.
Same read-out and setting: next, `O=C1/C(=C/c2ccco2)SC(=S)N1c1cccc(F)c1`: less than 4.00; `O=C1/C(=C/c2cccc(O)c2)SC(=S)N1c1ccc(F)cc1`: less than 4.00.
Still for that read-out and setting: for `CN(C)CCOC(=O)CCN1C(=O)/C(=C/c2ccc(Cl)cc2Cl)SC1=S` the value was less than 4.00; for `O=C(Nc1cc(Cl)ccc1O)c1cc(-c2ccc(Cl)cc2)on1`, 4.12.
Take `CN1C(=O)/C(=C/c2ccc(-c3ccc(Cl)cc3Cl)o2)SC1=S`: the result in test [4] was inactive. In addition, the pIC50 in test [2] is 6.06.
As for `O=C1/C(=C/c2ccc(Cl)cc2Cl)SC(=S)N1c1ccc(O)cc1`, in test [2], the pIC50 was 4.60.
As to `CCN1C(=O)/C(=C/c2ccc(N(CC)CC)cc2O)SC1=S`, the pIC50 in test [2] is less than 4.00.
`CCOc1ccc(N2C(=O)/C(=C/c3cccc4ccccc34)SC2=S)cc1`: the result in test [4] was inactive.
Take `O=C(NC1CCCc2ccccc21)c1cc(Sc2cccc(Cl)c2)nc2ccccc12` (stereo not drawn): the pIC50 in test [2] was 4.30.
On the same count and under the same terms, next, `CCCCCOc1ccc(/C=C2\SC(=S)N(CCCCCC(=O)O)C2=O)cc1OC`: less than 4.00.
Turning to `O=C1NC(=S)S/C1=C\c1ccc(-c2cc(Cl)cc(Cl)c2)o1`, the pKi in test [1] is 5.26; in test [3], 5.39. Besides, in test [2], the pIC50 is 5.21.
On to `CN(C)c1ccc(/C=C2\SC(=S)N(c3ccc(O)cc3)C2=O)cc1`, for which, in test [2], the negative logarithm of the IC50 (pIC50) is 6.06.
The same measure, in the same setting: for `Clc1ccc(CNc2nc(SCc3ccc(Cl)cc3)nc3ccccc23)cc1` the value was 4.28.
For the compound `O=C1NC(=S)S/C1=C\c1ccc(-c2cccc(Cl)c2Cl)o1`, the negative-log Ki (pKi) in test [1] was 6.25; in test [3], 6.32. The pIC50 in test [2] was 6.06.
Turning to `O=C1/C(=C/c2ccc(-c3cccc(Cl)c3)o2)SC(=S)N1c1cccc(Cl)c1`, the pIC50 in test [2] is less than 4.00.
On to `COC(=O)CCCCCN1C(=O)/C(=C/c2cccc(O)c2)SC1=S`, for which the pIC50 in test [2] is less than 4.00.
On the same count and under the same terms, for `COc1ccc(N2C(=O)/C(=C/c3ccc(OC)c4ccccc34)SC2=S)cc1` the value was 6.06; for `CN1C(=O)/C(=C/c2ccc(-c3cccc(Cl)c3)o2)SC1=S`, 4.52; for `O=C(O)CCCCCN1C(=O)/C(=C/c2c[nH]c3ccccc23)SC1=S`, 4.00.
Still for that read-out and setting: for `Cc1ccc(-c2ccc(/C=C3\SC(=S)N(C)C3=O)o2)cc1Cl` the value was 6.06.
On to `COc1cc(/C=C2\SC(=S)N(CCCCCC(=O)O)C2=O)ccc1OCc1ccc(Cl)cc1`, for which the negative logarithm of the Ki (pKi) in test [1] was 5.27; in test [3] it was 5.29. The pIC50 in test [2] is 5.19.
For `O=C1NC(=S)S/C1=C\c1ccc(-c2cccc(Cl)c2)o1`, in that order: 5.98, 6.06 and 5.77.
Turning to `O=C1/C(=C/c2cccc(O)c2)SC(=S)N1c1ccccc1`, the pIC50 in test [2] was less than 4.00.
`COc1ccc(N2C(=O)/C(=C/c3ccc(C=O)cc3)SC2=S)cc1`: the pKi in test [1] was 4.84; in test [3], 4.88. For the same compound, in test [2], the pIC50 is 5.82.
On to `CCc1ccc(/C=C2\SC(=S)N(CCCCCC(=O)OC)C2=O)cc1`, for which, in test [2], the pIC50 is less than 4.00.
For the compound `CN1C(=O)/C(=C/c2ccc(-c3cc(Cl)cc(Cl)c3)o2)SC1=S`, the pIC50 in test [2] is 6.06.
Still for that read-out and setting: for `CCN(CC)c1ccc(N2C(=O)/C(=C/c3ccc(OC)cc3)SC2=S)cc1` the value was less than 4.00; for `COC(=O)CCCCCN1C(=O)/C(=C/c2ccc(Cl)cc2)SC1=S`, less than 4.00.
On to `CC(C)c1ccc(/C=C2\SC(=S)N(CCCCCC(=O)O)C2=O)cc1`, for which the pIC50 in test [2] is less than 4.00.
For `CCCCOc1ccc(/C=C2\SC(=S)N(CCCCCC(=O)OC)C2=O)cc1`, the outcome in test [4] was inactive.
With `O=C(O)CCCN1C(=O)/C(=C/c2cn(-c3ccccc3)nc2-c2ccc(Cl)cc2)SC1=S`, in test [2], the negative-log IC50 (pIC50) is 4.30.
Still for that read-out and setting: next, `COc1ccc(N2C(=O)/C(=C/c3c4ccccc4cc4ccccc34)SC2=S)cc1`: less than 4.30; `O=C(NCCN1CCCc2ccccc21)c1cc(-c2ccc(Cl)s2)nc2ccccc12`: 4.22.
Turning to `CCCOc1ccc(/C=C2\SC(=S)N(CCCCCC(=O)O)C2=O)cc1OC`, the pIC50 in test [2] was 4.35.
With `CCCCCCOc1ccc(/C=C2\SC(=S)N(CCCCCC(=O)O)C2=O)cc1OC`, the pKi was 5.14 in test [1] and 5.18 in test [3]. The pIC50 in test [2] is 5.15.
Turning to `COc1ccc(N2C(=O)/C(=C/c3ccccc3)SC2=S)cc1`, in test [2], the pIC50 is less than 4.00.
On the same count and under the same terms, for `O=C1/C(=C/c2ccc(-c3ccc(Cl)cc3)o2)SC(=S)N1c1cccc(Cl)c1` the value was less than 4.00; for `COc1ccc(N2C(=O)/C(=C/c3ccc(C(C)C)cc3)SC2=S)cc1`, less than 4.00.
